The source of these data is ChEMBL document CHEMBL1154636, “Exploring the importance of piperazine N-atoms for sigma(2) receptor affinity and activity in a series of analogs of 1-cyclohexyl-4-[3-(5-methoxy-1,2,3,4-tetrahydronaphthalen-1-yl)propyl]piperazine (PB28)” (J Med Chem, 2009).

Molecules are shown by their SMILES.

Assay [1] has as its target Sigma non-opioid intracellular receptor 1 (Cavia porcellus, UniProt Q60492). Briefly: Displacement of [3H](+)-pentazocine ((+)-[2S-(2R,6R,11R)]-1,2,3,4,5,6-hexahydro-6,11-dimethyl- 3-(3-methyl-2-butenyl)-2,6-methano-3-benzazocine- 8-ol) from sigma 1 receptor in Dunkin guinea pig brain membrane by radioreceptor binding assay. It is filed as cell membranes. A digest of the protocol: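 IC50 came from six to nine concentrations, in two or three experiments with duplicate samples. Compounds were tested as hydrochloride salts, or as methylammonium iodides where applicable.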
Background: In a radioligand displacement assay an active substance lowers the binding of a labelled ligand.

A short description of assay [2]: Displacement of [3H]DTG form sigma 2 receptor in Wistar Hannover rat liver membrane by radioreceptor binding assay. It is filed as cell membranes. A digest of the protocol:
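Specific binding was defined with DTG (85-96%). IC50 came from six to nine drug concentrations, in two or three experiments with duplicate samples.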

The target of assay [3] is T1, 3-beta-hydroxysteroid-Delta(8),Delta(7)-isomerase (Cavia porcellus, UniProt Q60490).
T1 sequence (Q60490 whole entry): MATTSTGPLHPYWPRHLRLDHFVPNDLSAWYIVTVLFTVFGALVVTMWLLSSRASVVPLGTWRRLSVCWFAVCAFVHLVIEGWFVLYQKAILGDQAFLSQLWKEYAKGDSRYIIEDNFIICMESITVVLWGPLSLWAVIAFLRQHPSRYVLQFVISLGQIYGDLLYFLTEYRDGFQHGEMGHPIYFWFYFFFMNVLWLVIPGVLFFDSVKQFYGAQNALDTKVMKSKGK
Briefly: Displacement of [3H](+/-)-emopamil from EBP in Dunkin guinea pig liver membrane by radioreceptor binding assay. In kind it is cell membranes.

The nature of assay [4]: Selectivity ratio of Ki for sigma 2 receptor in Wistar Hannover rat liver membrane to Ki for sigma 1 receptor in Dunkin guinea pig brain. In kind it is cell membranes. A digest of the protocol: (§1)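 Ratios were calculated from Ki values. Sigma-1 Ki was measured with (+)-[3H]-pentazocine on guinea-pig brain membranes without cerebellum. […] Each IC50 came from six to nine concentrations, in two or three experiments with duplicates.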

Assay [5] addresses Sigma non-opioid intracellular receptor 1 (Rattus norvegicus, UniProt Q9R0C9). Briefly: Displacement of [3H](+/-)-pentazocine from sigma 1 receptor in rat whole brain.
A short description of assay [6]: Selectivity ratio of Ki for sigma 1 receptor in Dunkin guinea pig brain membrane to Ki for sigma 2 receptor in Wistar Hannover rat liver membrane. In kind it is cell membranes. A digest of the protocol: as §1
A short description of assay [7]: Displacement of [3H]DTG form sigma receptor in guinea pig brain. Also noted: species or system Cavia porcellus.
Assay [8] can be described thus: Displacement of [3H]DTG form sigma 2 receptor in rat liver membrane. In kind it is cell membranes. An outline of the steps: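 IC50 taken from six to nine drug concentrations, two or three experiments with duplicate samples, and converted to Ki. Tested as hydrochloride salts, or as methylammonium iodide salts for the quaternized analogs.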
The subject of assay [9] is SK-N-SH. Description: Antiproliferative activity against human SK-N-SH cells after 48 hrs by MTT assay. In kind it is functional, cell-based. A digest of the protocol: (§2)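 Human SK-N-SH neuroblastoma cells were grown in RPMI 1640 with 10% FBS, 2 mM glutamine, penicillin/streptomycin, 1 mM pyruvate and 1% non-essential amino acids at 37 °C under 5% CO2. Cells were plated at 10 000/well and dosed next day at 1–100 μM, with solvent (ethanol, DMSO) controls. After 48 h, 0.5 mg/mL MTT was added for 3 h at 37 °C. Formazan was dissolved in DMSO and read at 570 and 630 nm.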

Assay [10] relates to SK-N-SH. Briefly: Inhibition of human SK-N-SH cell proliferation at 100 uM after 48 hrs by MTT assay. In kind it is functional. A digest of the protocol: as §2
Assay [11] is described as follows: Binding affinity to sigma 2 receptor in human SK-N-SH cells. In kind it is cell-based.

Sequence of Sigma non-opioid intracellular receptor 1 (Cavia porcellus, UniProt Q60492) (Q60492 whole entry): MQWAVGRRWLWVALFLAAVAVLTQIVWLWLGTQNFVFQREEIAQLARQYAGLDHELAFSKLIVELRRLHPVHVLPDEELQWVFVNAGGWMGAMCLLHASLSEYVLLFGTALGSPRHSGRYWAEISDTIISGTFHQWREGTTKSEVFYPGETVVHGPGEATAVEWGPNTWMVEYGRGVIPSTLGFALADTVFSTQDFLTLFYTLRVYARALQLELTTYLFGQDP
Sequence of Sigma non-opioid intracellular receptor 1 (Rattus norvegicus, UniProt Q9R0C9) (Q9R0C9 whole entry): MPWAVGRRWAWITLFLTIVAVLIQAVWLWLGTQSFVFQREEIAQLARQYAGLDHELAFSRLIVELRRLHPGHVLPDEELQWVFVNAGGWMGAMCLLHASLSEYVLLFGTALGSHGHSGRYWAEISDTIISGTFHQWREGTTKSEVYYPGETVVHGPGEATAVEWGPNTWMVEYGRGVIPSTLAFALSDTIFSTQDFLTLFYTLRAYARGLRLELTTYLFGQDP

Consider `COc1cccc2c1CCCC2CCCN1CCCCC1` (stereo unspecified), for which the Ki (usually the dissociation constant of the complex between target and ligand, obtained from inhibition or displacement) in assay [1] came out at 3.38 nM; in assay [2], 41.2 nM; in assay [3] it was 11.1 nM; in assay [5] it was 18.2 nM. The Ratio Ki in [4] came to 12.
`COc1cccc2c1CCCC2CCCN1CCN(CCCC2CCCc3c(OC)cccc32)CC1` (stereo unspecified): the Ki in assay [1] was greater than 5000 nM; in assay [2] it was 120 nM; in assay [3] it was 470 nM. In addition, the Ratio Ki in [6] is greater than 42.
With `CC(=O)N1CCN(C)CC1`, the Ki in assay [1] is greater than 5000 nM; in assay [2] it was greater than 10000 nM; in assay [3], greater than 1000 nM.
For the compound `O=C(C1CCCCC1)N1CCN(C2CCCCC2)CC1`, the Ki in assay [1] came to 3.59 nM; in assay [2] it was 201 nM; in assay [3] it was 230 nM. Further, the Ratio Ki in assay [4] is 56.
`COc1cccc2c1CCCC2CCCCCN1CCC(C2CCCCC2)CC1` (stereo unspecified): the results for the Ki in assay [1], in assay [2] and in assay [3] were 236 nM, 72.3 nM and 49 nM, respectively. Besides, the Ratio Ki in assay [6] was 3.3.
As for `CCN1CCN(C2CCCCC2)CC1`, the Ki in assay [1] turned out to be 62.4 nM; in [2], 349 nM; in assay [3], 64.4 nM. Further, in assay [4], the Ratio Ki is 5.6.
For the compound `C1CCC(N2CCNCC2)CC1`, the Ki was greater than 5000 nM in assay [1], greater than 5000 nM in assay [2] and greater than 1000 nM in [3].
As to `COc1cccc2c1CCCC2CCCN1CCNCC1` (stereo unspecified), the Ki in assay [1] was 218 nM; in assay [2], 590 nM; in assay [3], 35.4 nM; in [7], greater than 877 nM. In [4], the Ratio Ki was found to be 2.7.
`Cc1ccccc1NC(=N)Nc1ccccc1C` [DITOLYLGUANIDINE] returned a Ki in assay [2] of 32 nM.
Regarding `COc1cccc2c1CCCC2CCCN1CCN(C2CCCCC2)CC1` (stereo unspecified), the Ki in assay [8] worked out at 0.68 nM. The EC50 – broadly, the midpoint of the concentration-response curve – with SK-N-SH [9] was determined as 9970 nM.
As to `c1ccc(CCN2CCN(c3ccccn3)CC2)cc1`, the inhibition – broadly, the drop in the measured response relative to a control, in per cent – at 100 µM in the assay on SK-N-SH [10] came to 38%.
Take `COc1cccc2c1CCCC2CCC[N+]1(C)CC[N+](C)(C2CCCCC2)CC1` (stereo unspecified): the Ki in assay [1] was greater than 5000 nM; in [2], 1710 nM; in [3] it was 150 nM. The Ratio Ki in assay [6] is greater than 3. The same compound returned an inhibition at 100 µM in the assay on SK-N-SH [10] of 30%.
`COc1cccc2c1CCCC2CCCNCC(=O)NC1CCCCC1` (stereo unspecified): the Ki came out at 3910 nM in assay [1], 798 nM in [2] and 1230 nM in [3]. The Ratio Ki in assay [6] was 5.
Turning to `COc1cccc2c1CCCC2CCCN1CC[N+](C)(C2CCCCC2)CC1` (stereo unspecified), the Ki in assay [1] stood at 338 nM; in [2] it was 13 nM; in assay [3] it was 23 nM. In assay [6], the Ratio Ki is 26. This compound had an inhibition at 100 µM with SK-N-SH [10] of 22%.
For `C1CCC(N2CCN(C3CCCCC3)CC2)CC1`, the Ki came out at 2.05 nM in [1], 11.5 nM in assay [2] and 17 nM in [3]. Also, the Ratio Ki in [4] amounted to 5.6. The compound also had an inhibition at 100 µM with SK-N-SH [10] of 4%.
With `C1CCC(CCCN2CCN(C3CCCCC3)CC2)CC1`, the Ki worked out at 0.25 nM in [1] and 4.7 nM in assay [3]. Also, the Ratio Ki in [4] is 19. In addition, in the assay with SK-N-SH [9], the EC50 was determined as 52100 nM.
Regarding `COc1cccc2c1CCCC2OCCN1CCC(C2CCCCC2)CC1` (stereo unspecified), the Ki is 91 nM in [1] and 161 nM in [2]. Besides, in assay [4], the Ratio Ki was 1.8.
Regarding `CC(C(O)c1ccc(O)cc1)N1CCC(Cc2ccccc2)CC1` (racemic) [IFENPRODIL], the affinity in assay [3], expressed as Ki, was 10.2 nM.
`COc1cccc2c1CCCC2CCCN1CCN(C(=O)C2CCCCC2)CC1` (stereo unspecified): the Ki in assay [1] is greater than 5000 nM; in assay [2], 304 nM; in assay [3], 550 nM. Besides, the Ratio Ki in assay [6] was greater than 16.
In the case of `COc1cccc2c1CCCC2CCCC1CCN(C2CCCCC2)CC1` (stereo unspecified), the values for the Ki in assay [1], in assay [2] and in assay [3] were 1.1 nM, 26.6 nM and 1.46 nM, respectively. Also, the Ratio Ki in [4] is 24. Also, the EC50 in the assay with SK-N-SH [9] turned out to be 1400 nM.
Consider `COc1cccc2c1CCCC2NCCN1CCC(C2CCCCC2)CC1` (stereo unspecified), for which the Ki came out at 0.67 nM in assay [1] and 74.7 nM in [2]. Also, the Ratio Ki in assay [4] was determined as 111.
In assay [11], `CC(C)=CCN1CC[C@]2(C)c3cc(O)ccc3C[C@H]1[C@H]2C` [(+)-PENTAZOCINE] displayed a Ki of 1860 nM.
As for `COc1cccc2c1CCCC2CCC[N+]1(C)CCN(C2CCCCC2)CC1` (stereo unspecified), the values for the Ki in assay [1], in assay [2] and in assay [3] were 63.7 nM, 6.78 nM and 32 nM, respectively. The Ratio Ki in [6] is 9.4. For the same compound, 100 µM produced 26% inhibition in the assay with SK-N-SH [10].
As to `COc1cccc2c1CCCC2CCCN1CCC(O)(C2CCCCC2)CC1` (stereo unspecified), the Ki came to 5.56 nM in assay [1], 9.27 nM in assay [2] and 10.4 nM in assay [3]. Further, in [4], the Ratio Ki was 1.6. This compound returned an EC50 with SK-N-SH [9] of 15900 nM.
Consider `CC(=O)N1CCN(C2CCCCC2)CC1`, for which the values for the Ki in assay [1], in assay [2] and in assay [3] were greater than 5000 nM, greater than 5000 nM and greater than 1000 nM, respectively.
Regarding `COc1cccc2c1CCCC2CCCN1CCC(C2CCCCC2)CC1` (stereo unspecified), the Ki in assay [1] was 143 nM; in [2], 18.8 nM; in assay [3], 7.4 nM. The Ratio Ki in [6] came to 7.6. Also, the EC50 in the assay on SK-N-SH [9] is 3640 nM.
Regarding `COc1cccc2c1CCCC2CCCN1CCOCC1` (stereo unspecified), the Ki in [1] came to 9.1 nM; in [2], 442 nM. Moreover, the Ratio Ki in assay [4] worked out at 49.
Regarding `COc1cccc2c1CCCC2CCC(=O)N1CCN(C2CCCCC2)CC1` (stereo unspecified), the Ki was 0.11 nM in assay [1], 179 nM in assay [2] and 7.4 nM in [3]. In addition, the Ratio Ki in [4] was 1630.
